Experimental data as given in ChEMBL document CHEMBL4229364, “Structure-activity relationships of 2, 4-disubstituted pyrimidines as dual ERα/VEGFR-2 ligands with anti-breast cancer activity” (Eur J Med Chem, 2018).
Calls of active or inactive are those of the source. No cut-off for these calls is given here.

Legend:
MCF7 [1] = assay: Potency index, ratio of tamoxifen IC50 to compound IC50 for antiproliferative activity against human MCF7 cells; format: functional
Procedure, shortened: (§1)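 Potency index is the reference drug's MCF-7 MTT IC50 divided by the compound's IC50. Reference drugs were tamoxifen or raloxifene. Cells received 48 h exposure over 4×10^-5 to 1×10^-6 mol/L with a 1% DMSO control, then A490 readout.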

MCF7 [2] = assay: Induction of apoptosis in human MCF7 cells assessed as necrtotic cells at 1 uM after 24 hrs by Annexin V-FITC/propidium iodide staining based flow cytometry (reference value: 2.05%); format: functional
[3] = molecular target: T1, Vascular endothelial growth factor receptor 2 (Homo sapiens, UniProt P35968); assay: Inhibition of VEGFR2 (unknown origin) using TK substrate after 1 hr by HTRF assay
T1 sequence (P35968 whole entry): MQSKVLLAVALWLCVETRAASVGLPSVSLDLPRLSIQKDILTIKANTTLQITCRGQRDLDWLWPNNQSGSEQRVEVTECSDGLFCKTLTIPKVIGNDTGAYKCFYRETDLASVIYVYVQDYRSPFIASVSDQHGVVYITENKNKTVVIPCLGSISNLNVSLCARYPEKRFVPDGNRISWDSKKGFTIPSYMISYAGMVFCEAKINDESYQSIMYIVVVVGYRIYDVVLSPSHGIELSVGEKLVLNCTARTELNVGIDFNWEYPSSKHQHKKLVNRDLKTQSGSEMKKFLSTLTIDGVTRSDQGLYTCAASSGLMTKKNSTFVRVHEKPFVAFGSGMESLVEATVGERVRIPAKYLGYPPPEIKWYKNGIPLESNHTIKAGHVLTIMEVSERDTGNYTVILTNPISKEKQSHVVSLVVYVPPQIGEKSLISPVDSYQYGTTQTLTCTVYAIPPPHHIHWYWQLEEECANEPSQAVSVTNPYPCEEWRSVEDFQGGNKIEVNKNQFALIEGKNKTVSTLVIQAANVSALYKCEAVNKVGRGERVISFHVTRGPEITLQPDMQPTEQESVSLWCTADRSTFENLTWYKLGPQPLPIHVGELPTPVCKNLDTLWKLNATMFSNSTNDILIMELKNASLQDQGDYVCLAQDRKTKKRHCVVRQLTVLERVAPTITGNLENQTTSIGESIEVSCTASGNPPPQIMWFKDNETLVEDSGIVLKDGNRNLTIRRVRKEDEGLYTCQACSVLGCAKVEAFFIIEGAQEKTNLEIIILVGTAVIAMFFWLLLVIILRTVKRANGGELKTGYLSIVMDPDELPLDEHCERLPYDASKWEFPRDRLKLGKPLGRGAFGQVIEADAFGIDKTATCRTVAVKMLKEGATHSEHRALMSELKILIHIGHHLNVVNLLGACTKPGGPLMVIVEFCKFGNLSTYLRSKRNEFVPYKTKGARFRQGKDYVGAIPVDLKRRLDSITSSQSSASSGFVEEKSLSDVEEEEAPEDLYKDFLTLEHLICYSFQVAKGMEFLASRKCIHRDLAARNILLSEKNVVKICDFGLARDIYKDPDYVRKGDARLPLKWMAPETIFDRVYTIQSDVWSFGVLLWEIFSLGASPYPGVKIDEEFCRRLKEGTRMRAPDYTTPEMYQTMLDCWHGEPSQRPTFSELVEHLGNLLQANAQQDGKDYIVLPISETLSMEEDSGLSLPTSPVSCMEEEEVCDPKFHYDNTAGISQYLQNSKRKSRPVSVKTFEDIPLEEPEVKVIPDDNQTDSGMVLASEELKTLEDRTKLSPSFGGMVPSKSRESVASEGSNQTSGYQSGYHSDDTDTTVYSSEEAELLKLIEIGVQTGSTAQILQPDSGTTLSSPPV

MCF7 [4] = assay: Effect on total RAF1 protein expression in human MCF7 cells at 0.5 uM after 24 hrs by Western blot analysis; format: ADME, cell-based; conditions: mcf7, 24 h
[5] = molecular target: RAF proto-oncogene serine/threonine-protein kinase (Homo sapiens) (UniProt P04049); assay: Inhibition of RAF1 phosphorylation in human MCF7 cells at 0.5 uM after 24 hrs by Western blot analysis; format: cell-based
Sequence of RAF proto-oncogene serine/threonine-protein kinase (Homo sapiens) (P04049 whole entry): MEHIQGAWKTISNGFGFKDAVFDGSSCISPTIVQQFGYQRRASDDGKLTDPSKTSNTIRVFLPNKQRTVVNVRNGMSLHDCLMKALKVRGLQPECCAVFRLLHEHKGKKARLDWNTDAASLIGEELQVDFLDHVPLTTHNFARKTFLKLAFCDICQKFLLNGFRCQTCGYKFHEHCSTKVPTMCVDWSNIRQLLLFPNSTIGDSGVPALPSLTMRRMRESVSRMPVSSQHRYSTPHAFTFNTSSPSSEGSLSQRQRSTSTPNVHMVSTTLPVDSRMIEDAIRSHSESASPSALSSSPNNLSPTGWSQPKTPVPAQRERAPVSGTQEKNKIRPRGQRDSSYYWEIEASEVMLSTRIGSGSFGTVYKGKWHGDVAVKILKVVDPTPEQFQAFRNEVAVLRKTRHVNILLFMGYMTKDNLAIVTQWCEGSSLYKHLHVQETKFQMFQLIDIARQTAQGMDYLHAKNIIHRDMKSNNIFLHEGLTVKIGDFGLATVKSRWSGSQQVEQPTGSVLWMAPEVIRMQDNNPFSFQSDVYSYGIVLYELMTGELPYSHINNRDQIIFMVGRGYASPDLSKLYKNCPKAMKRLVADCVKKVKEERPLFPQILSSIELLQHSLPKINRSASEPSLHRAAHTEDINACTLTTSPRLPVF

MCF7 [6] = assay: Potency index, ratio of raloxifene IC50 to compound IC50 for antiproliferative activity against human MCF7 cells; format: functional; procedure, shortened: as §1
[7] = molecular target: T1, Vascular endothelial growth factor receptor 2; conditions: at 10 µM
MCF7 [8] = assay: Induction of apoptosis in human MCF7 cells assessed as late apoptotic cells at 0.5 uM after 24 hrs by Annexin V-FITC/propidium iodide staining based flow cytometry (reference value: 6.01%); format: functional
MCF7 [9] = assay: Induction of apoptosis in human MCF7 cells assessed as early apoptotic cells at 1 uM after 24 hrs by Annexin V-FITC/propidium iodide staining based flow cytometry (reference value: 4.46%); format: functional
Ishikawa = assay: Antiproliferative activity against human Ishikawa cells after 48 hrs by MTT assay; format: functional, cell-based
Procedure, shortened: (§2)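 MTT assay. Cells were grown in RPMI1640 with 10% FBS and penicillin/streptomycin at 37°C, 5% CO2, seeded at 1×10^5/mL and rested 24 h. Compound was added at 4×10^-5 to 1×10^-6 mol/L for 48 h; controls received 1% DMSO. MTT (5 mg/mL) was added for 4 h in the dark and the formazan dissolved in DMSO. A490 was read and IC50 derived.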

HUVEC = assay: Antiproliferative activity against HUVEC after 48 hrs by MTT assay; format: functional, cell-based; conditions: Homo sapiens; procedure, shortened: as §2
[10] = molecular target: T2, Estrogen receptor (Homo sapiens) (UniProt P03372); assay: Antagonist activity at ERalpha in human MCF7 cells assessed as reduction in E2-induced progesterone receptor mRNA level at 0.4 uM by RT-PCR method; format: cell-based
T2 sequence (whole entry): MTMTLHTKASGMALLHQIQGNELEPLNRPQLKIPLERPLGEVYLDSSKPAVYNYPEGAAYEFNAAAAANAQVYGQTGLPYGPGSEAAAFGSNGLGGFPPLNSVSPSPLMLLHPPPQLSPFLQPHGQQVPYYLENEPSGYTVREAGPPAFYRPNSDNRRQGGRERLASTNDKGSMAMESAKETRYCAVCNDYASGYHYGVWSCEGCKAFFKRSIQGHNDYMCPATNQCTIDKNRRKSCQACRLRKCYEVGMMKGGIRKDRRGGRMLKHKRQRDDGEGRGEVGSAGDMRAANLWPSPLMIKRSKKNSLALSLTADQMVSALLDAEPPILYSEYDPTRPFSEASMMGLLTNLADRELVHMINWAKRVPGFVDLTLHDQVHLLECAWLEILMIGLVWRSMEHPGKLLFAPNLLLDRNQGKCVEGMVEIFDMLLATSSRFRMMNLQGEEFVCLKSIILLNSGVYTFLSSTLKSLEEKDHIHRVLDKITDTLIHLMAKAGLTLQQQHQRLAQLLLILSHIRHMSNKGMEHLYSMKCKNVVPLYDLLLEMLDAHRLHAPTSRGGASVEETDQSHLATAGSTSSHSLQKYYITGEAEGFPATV
Procedure, shortened: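 Quantitative RT-PCR of progesterone receptor mRNA in MCF-7 cells. RNA was reverse transcribed to cDNA and amplified with SYBR Green: 95°C 2 min, then 40 cycles of 95°C 10 s, 60°C 30 s, 95°C 10 s. Signal was normalized to GAPDH and quantified by ΔΔCT. Values are mean ± SD, n=3, compared against the E2 group.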

MCF7 [11] = assay: Induction of apoptosis in human MCF7 cells assessed as necrtotic cells at 0.5 uM after 24 hrs by Annexin V-FITC/propidium iodide staining based flow cytometry (reference value: 2.05%); format: functional
[12] = molecular target: T1, Vascular endothelial growth factor receptor 2; conditions: HUVEC, at 1 µM
Chorioallantoic membrane = assay: In vivo antiangiogenic activity in chicken egg chorioallantoic membrane after 72 hrs; format: functional, organism-based; conditions: Gallus gallus
Procedure, shortened: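 Chick CAM assay. Fertilized eggs were incubated 7 days at 37°C, then a window of about 1 cm² was opened in the shell. […] Eggs were incubated a further 72 h at 37°C and 60% humidity. CAM was fixed in acetone/ethanol for 10 min and vessels imaged.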

MDA-MB-231 = assay: Antiproliferative activity against human MDA-MB-231 cells after 48 hrs by MTT assay; format: functional, cell-based; procedure, shortened: as §2
MCF7 [13] = assay: Induction of apoptosis in human MCF7 cells assessed as late apoptotic cells at 1 uM after 24 hrs by Annexin V-FITC/propidium iodide staining based flow cytometry (reference value: 6.01%); format: functional
T47D = assay: Antiproliferative activity against human T47D cells after 48 hrs by MTT assay; format: functional, cell-based; procedure, shortened: as §2
MCF7 [14] = assay: Induction of apoptosis in human MCF7 cells assessed as live cells at 0.5 uM after 24 hrs by Annexin V-FITC/propidium iodide staining based flow cytometry (reference value: 87.5%); format: functional
MCF7 [15] = assay: Antimigratory activity against human MCF7 cells at 0.5 to 1 uM after 48 hrs by crystal violet staining based microscopic method; format: functional, cell-based
Procedure, shortened: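 Transwell assay on Matrigel-coated membranes, 5×10^4 cells per well. Cells were treated at plating. After 24 h the invading cells were fixed, with 48 h seeding. Cells were stained with crystal violet (0.1% in 20% methanol) and counted by microscopy. Treatments were 0.5 and 1 µM, with DMSO as vehicle control.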

Estrogen receptor = molecular target: T3, Estrogen receptor (Homo sapiens, UniProt P03372); assay: Displacement of Fluormone ES2 Green from full length human ER-alpha expressed in insect cells after 2 hrs by fluorescence polarization assay
T3 sequence (P03372 whole entry): T2 sequence (whole entry)

[16] = molecular target: Mitogen-activated protein kinase; ERK1/ERK2 (Homo sapiens) (UniProt P27361+P28482); assay: Inhibition of ERK1/ERK2 phosphorylation in human MCF7 cells at 0.5 uM after 24 hrs by Western blot analysis; format: cell-based
Sequence of Mitogen-activated protein kinase; ERK1/ERK2 (Homo sapiens) (P27361 whole entry, looked up): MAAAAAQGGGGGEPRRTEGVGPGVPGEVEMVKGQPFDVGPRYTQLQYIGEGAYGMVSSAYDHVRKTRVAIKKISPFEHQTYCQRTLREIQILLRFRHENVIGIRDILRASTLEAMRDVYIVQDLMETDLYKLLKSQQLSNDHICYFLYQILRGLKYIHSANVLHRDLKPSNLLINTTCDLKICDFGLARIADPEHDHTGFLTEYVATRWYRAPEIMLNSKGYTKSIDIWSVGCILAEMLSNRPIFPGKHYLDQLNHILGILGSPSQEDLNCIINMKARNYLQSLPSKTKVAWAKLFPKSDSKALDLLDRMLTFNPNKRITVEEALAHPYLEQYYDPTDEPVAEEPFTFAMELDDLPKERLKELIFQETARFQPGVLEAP
Sequence of Mitogen-activated protein kinase; ERK1/ERK2 (Homo sapiens) (P28482 whole entry, looked up): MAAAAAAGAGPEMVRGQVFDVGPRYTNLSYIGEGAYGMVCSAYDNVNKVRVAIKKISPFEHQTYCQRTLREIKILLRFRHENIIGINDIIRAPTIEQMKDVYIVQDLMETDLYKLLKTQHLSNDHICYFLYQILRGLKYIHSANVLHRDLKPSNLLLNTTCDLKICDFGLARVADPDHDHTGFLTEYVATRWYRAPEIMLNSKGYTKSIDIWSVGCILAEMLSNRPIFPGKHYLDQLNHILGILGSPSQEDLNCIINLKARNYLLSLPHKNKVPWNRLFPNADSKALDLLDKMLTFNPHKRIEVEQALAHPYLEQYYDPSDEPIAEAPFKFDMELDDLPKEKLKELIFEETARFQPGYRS

MCF7 [17] = assay: Induction of apoptosis in human MCF7 cells assessed as live cells at 1 uM after 24 hrs by Annexin V-FITC/propidium iodide staining based flow cytometry (reference value: 87.5%); format: functional
MCF7 [18] = assay: Induction of apoptosis in human MCF7 cells after 24 hrs by Annexin V-FITC/propidium iodide staining based flow cytometry; format: functional, cell-based
MCF7 [19] = assay: Induction of apoptosis in human MCF7 cells assessed as early apoptotic cells at 0.5 uM after 24 hrs by Annexin V-FITC/propidium iodide staining based flow cytometry (reference value: 4.46%); format: functional
MCF7 [20] = assay: Antiproliferative activity against human MCF7 cells after 48 hrs by MTT assay; format: functional, cell-based; conditions: MCF7, 48 h; procedure, shortened: as §2

SMILES: Oc1ccc(-c2nc(Cl)c(-c3ccccc3)c(Oc3ccc(OCCN4CCCC4)cc3)n2)cc1
- Ratio IC50 (MCF7 [1]): 19 - 20
- Activity (MCF7 [2]): 0.9%
- IC50 [3]: 85 nM
- Activity (MCF7 [4]): Non-Toxic
- inhibition [5]: Active
- Ratio IC50 (MCF7 [6]): 16
- inhibition [7]: 91.1%
- Activity (MCF7 [8]): 14.5%
- Activity (MCF7 [9]): 5.49%
- IC50 (Ishikawa): 5930 nM
- IC50 (HUVEC): 4570 nM
- inhibition [10]: Active
- Activity (MCF7 [11]): 1.11%
- inhibition [12]: Active
- Activity (Chorioallantoic membrane): Dose-dependent effect
- Activity (MDA-MB-231): Dose-dependent effect
- IC50 (MDA-MB-231; MDA-MB-231, 48 h): 3810 nM
- Activity (MCF7 [13]): 28%
- Activity (T47D): Dose-dependent effect
- IC50 (T47D): 2730 nM
- Activity (MCF7 [14]): 75.5%
- Activity (MCF7 [15]): Active
- IC50 (Estrogen receptor): 1640 nM
- inhibition [16]: Active
- Activity (MCF7 [17]): 65.7%
- Activity (MCF7 [18]): Dose-dependent effect
- Activity (MCF7 [19]): 8.89%
- IC50 (MCF7 [20]): 810 nM
